Results taken from ChEMBL document CHEMBL4219186, “Structure-activity relationships in a new class of non-substrate-like covalent inhibitors of the bacterial glycosyltransferase LgtC” (Bioorg Med Chem, 2018).
The source made the active and inactive calls. The calls are words filed in the database; no cut-off is given here.

Key:
LgtC [1] = target: T1, LgtC (Neisseria meningitidis, UniProt Q93EK7); test: Inhibition of recombinant Neisseria meningitidis glycosyltransferase LgtC using UDP-Gal/lactose as substrate preincubated for 20 mins with UDP-Gal followed by lactose addition measured after 20 mins in presence of MnCl2 by malachite green dye based colorimetric assay
T1 sequence (Q93EK7 whole entry): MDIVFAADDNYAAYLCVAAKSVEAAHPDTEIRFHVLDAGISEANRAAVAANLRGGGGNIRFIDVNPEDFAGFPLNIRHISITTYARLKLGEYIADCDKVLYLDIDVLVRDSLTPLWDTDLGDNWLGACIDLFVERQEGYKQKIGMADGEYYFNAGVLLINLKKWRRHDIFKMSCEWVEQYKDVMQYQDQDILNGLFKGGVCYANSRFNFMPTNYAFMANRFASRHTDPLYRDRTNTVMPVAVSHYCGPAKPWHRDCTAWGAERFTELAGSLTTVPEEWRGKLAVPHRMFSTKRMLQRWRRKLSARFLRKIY
Method in brief: (§1)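 Dose-response with DTT-activated recombinant N. meningitidis LgtC at 20-50% donor turnover. Pre-incubation was 20 min at 30 °C with inhibitor (0.1-50 up to 0.1-250 µM, 10% DMSO), UDP-Gal 28 µM, MnCl2 5 mM, CIP 10 U/mL, CEL 1 mg/mL and Triton 0.01% in 13 mM HEPES pH 7.0. Lactose 2 mM was then added for 20 min at 30 °C. Malachite Green A620 read-out; triplicate, mean ± SD.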

[2] = target: T2, LgtC (Neisseria meningitidis) (UniProt Q93EK7); test: (§2) Inhibition of recombinant Neisseria meningitidis glycosyltransferase LgtC using UDP-Gal/lactose as substrate preincubated for 20 mins with UDP-Gal followed by lactose addition measured after 20 mins in presence of MnCl2; method in brief: as §1
T2 sequence (whole entry): T1 sequence (Q93EK7 whole entry)

LgtC [3] = target: T1, LgtC; test: as §2; method in brief: as §1
[4] = target: T2, LgtC (Neisseria meningitidis); test: Inhibition of recombinant Neisseria meningitidis glycosyltransferase LgtC assessed as ratio of Kinact/Ki using UDP-Gal/lactose as substrate preincubated for 20 mins with UDP-Gal followed by lactose addition measured after 20 mins in presence of MnCl2
Method in brief: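 Kinetic parameters from LgtC activity at ranges of inhibitor (0-50 up to 0-250 µM) after 0, 5, 10 and 20 min pre-incubation. Activity, as % of DMSO control, was plotted against pre-incubation time and fitted exponentially to give Kobs. Kobs was then fitted against [I] with the hyperbolic equation to obtain kinact and Ki. Triplicate.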

[5] = target: T2, LgtC (Neisseria meningitidis); test: (§3) Inhibition of recombinant Neisseria meningitidis glycosyltransferase LgtC using UDP-Gal/lactose as substrate at 50 uM preincubated for 30 mins with UDP-Gal followed by lactose addition measured after 20 mins in presence of MnCl2 and calf intestinal phosphatase by malachite green dye based enzyme-coupled colorimetric assay relative to control
Method in brief: (§4)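 Recombinant N. meningitidis LgtC, activated with 10 mM DTT (1:1, 30 min, 30 °C) and set to 20-50% UDP-Gal turnover. It was pre-incubated 30 min at 30 °C with 25 or 50 µM inhibitor in 13 mM HEPES pH 7.0 containing UDP-Gal 28 µM, MnCl2 5 mM, CIP 10 U/mL, CEL 1 mg/mL, Triton 0.01% and 10% DMSO. Lactose 2 mM was then added for 20 min at 30 °C. Malachite Green read at A620; activity taken against a DMSO control.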

[6] = target: T2, LgtC (Neisseria meningitidis); test: as §3, with “25” for “50”; method in brief: as §4
LgtC [7] = target: T1, LgtC; test: as §3, with “substrate” for “substrate at 50 uM”
Method in brief: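 IC50 set-up using DTT-activated recombinant N. meningitidis LgtC at 20-50% donor turnover. Enzyme was pre-incubated 30 min at 30 °C with inhibitor (0.1-100 or 0.1-50 µM, 10% DMSO), UDP-Gal 28 µM, MnCl2 5 mM, CIP 10 U/mL, CEL 1 mg/mL and Triton 0.01% in 13 mM HEPES pH 7.0. Lactose 2 mM was added for 20 min at 30 °C, then read by Malachite Green phosphate detection at 620 nm.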

Haemophilus influenzae [8] = test: Growth inhibition of Haemophilus influenzae R2866 up to 100 uM incubated for 1 hr followed by drug removal and re-plating of colonies for 24 hrs by bacterial viable count method; assay type: organism-based; settings: in vivo
Method in brief: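 H. influenzae R2866 was grown overnight in supplemented BHI at 37 °C, 180 rpm, then diluted to OD590 0.7. Cells were exposed 1 h at 37 °C to compound (0-200 µM; final DMSO 10%) or DMSO. They were centrifuged, washed twice with sBHI, serially diluted and plated on chocolate agar (24 h, 37 °C, 5% CO2) for viable counts. Triplicate, mean; unpaired t-test.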

Haemophilus influenzae [9] = test: Toxicity against Haemophilus influenzae R2866; assay type: organism-based; settings: in vivo
Haemophilus influenzae [10] = test: Potentiation of human serum-induced killing of Haemophilus influenzae R2866 at 100 uM in presence of 30% v/v human serum pre-incubated for 1 hr followed by drug removal and re-plating of colonies for 24 hrs by bacterial viable count method; assay type: functional, organism-based
Method in brief: (§5)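 Overnight R2866 sBHI culture, diluted to OD590 0.7, was exposed 1 h at 37 °C to 30% v/v normal human serum plus inhibitor (50 or 100 µM); the control received 30% serum alone. Serum and compound were removed by centrifugation and two sBHI washes. Cells were serially diluted and plated on chocolate agar (24 h, 37 °C, 5% CO2) for viable counts. Triplicate, mean.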

Haemophilus influenzae [11] = test: Potentiation of human serum-induced killing of Haemophilus influenzae R2866 at 50 uM in presence of 30% v/v human serum pre-incubated for 1 hr followed by drug removal and re-plating of colonies for 24 hrs by bacterial viable count method; assay type: functional, organism-based; method in brief: as §5

Row | Compound | IC50 (LgtC [1]) [µM] | Kinact [2] [s⁻¹] | Ki (LgtC [3]) [µM] | Ratio [4] [M⁻¹ s⁻¹] | inhibition [5] [%] | inhibition [6] [%] | IC50 (LgtC [7]) [µM] | also measured
1 | O=C1/C(=C\c2ccc(O)cc2)C(C(F)(F)F)=NN1c1ccccc1 | 5.8 | 0.0025 | 6.8 | 370 |  |  |  | 
2 | COc1ccc(/C=C2\C(=O)N(c3ccccc3)N=C2C(=O)O)cc1Br |  |  |  |  | 58 | 35 |  | 
3 | O=C1/C(=C\c2ccc(OCc3ccccc3)cc2)C(C(F)(F)F)=NN1c1ccccc1 | 3.3 | 0.0011 | 4.7 | 238 |  |  |  | 
4 | O=C1/C(=C\c2ccc(Cl)cc2)C(C(F)(F)F)=NN1c1ccccc1 | 80 | 0.0009 | 49 | 18 |  |  | 25 | 
5 | CC1=NN(c2ccccc2)C(=O)/C1=C\c1ccccc1C(F)(F)F |  |  |  |  |  |  |  | growth inhibition (GI) (Haemophilus influenzae [8]): Non-Toxic; growth inhibition (GI) (Haemophilus influenzae [9]): Toxic; Activity (Haemophilus influenzae [10]): inactive
6 | CCOC(=O)C1=NN(c2ccccc2)C(=O)/C1=C\c1ccc(OC)c(Br)c1 |  |  |  |  | 66 | 61 |  | 
7 | COc1ccc(/C=C2\C(=O)N(c3cccc(C(=O)O)c3)N=C2C(F)(F)F)cc1Br |  |  |  |  |  |  | 3 | 
8 | COc1ccc(/C=C2\C(=O)N(Cc3ccccc3)N=C2C(F)(F)F)cc1Br |  |  |  |  |  |  | 12 | 
9 | O=C1/C(=C\c2ccccc2)C(C(F)(F)F)=NN1c1ccccc1 | 63 | 0.002 | 153 | 13 |  |  | 28 | 
10 | COc1ccc(/C=C2\C(=O)N(c3ccccc3)N=C2C(F)(F)F)cc1 | 8.9 | 0.0015 | 19 | 80 |  |  |  | 
11 | COc1ccc(/C=C2\C(=O)N(c3ccccc3)N=C2C)cc1Br |  |  |  |  | 43 | 33 | > 50 | 
12 | COc1ccc(/C=C2\C(=O)N(c3ccccc3)N=C2C(N)=O)cc1Br |  |  |  |  | 39 | 31 |  | 
13 | O=C1/C(=C\c2cccc(Cl)c2)C(C(F)(F)F)=NN1c1ccccc1 | 64 | 0.0016 | 88 | 18 |  |  |  | 
14 | CCOC(=O)CC1=NN(c2ccccc2)C(=O)/C1=C\c1ccc(OC)c(Br)c1 |  |  |  |  | 67 | 32 |  | 
15 | CCOC(=O)c1ccccc1/C=C1\C(=O)N(c2ccccc2)N=C1C(F)(F)F |  |  |  |  |  |  | > 100 | 
16 | COc1ccc(/C=C2\C(=O)N(c3ccc(C(=O)O)cc3)N=C2C(F)(F)F)cc1Br |  |  |  |  |  |  | 2.9 | 
17 | COc1ccc(/C=C2\C(=O)N(c3ccccc3)N=C2C(F)(F)F)cc1Br | 6.4 | 0.0012 | 7.1 | 163 | 84 | 80 | 3.1 | growth inhibition (GI) (Haemophilus influenzae [8]): Non-Toxic; Activity (Haemophilus influenzae [11]): inactive
18 | O=C1/C(=C\c2cccc(OCc3ccccc3)c2)C(C(F)(F)F)=NN1c1ccccc1 | 38 | 0.0018 | 50 | 36 |  |  | 18 | growth inhibition (GI) (Haemophilus influenzae [8]): Non-Toxic; growth inhibition (GI) (Haemophilus influenzae [9]): Toxic; Activity (Haemophilus influenzae [10]): inactive
19 | COc1ccc(/C=C2\C(=O)N(c3cccc(C(=O)NCCO)c3)N=C2C(F)(F)F)cc1Br |  |  |  |  |  |  | 4.3 | 
